Screens (PubChem)
PGC1a acetyl inh: modulators of PGC1a acetylation; U2OS PGC1a acetylation, AlphaScreen anti-acetyl-lysine; with virally co-expressed GCN5 acetyltransferase; hit rate 0.17% among 350,000; inhibition, % at 15.6 µM;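 active means every replicate shows inhibition of at least 40%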;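 further: 0% = neutral control wells and 100% = positive control wells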
ARNT TACC3 PPI: disruptors of human ARNT/TACC3 interaction. inhibition, % at 9.99 µM. hit rate 0.66% among 390,000. AlphaScreen His-ARNT PAS-B/GST-TACC3 binding, luminescence; TACC3 fragment carries E629A point mutation. Q9Y6A5;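 active means mean inhibition of replicates at least 50% and at least half of replicates each reaching 50%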;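 further: 0% = complete ARNT plus TACC3 wells and 100% = ARNT alone without TACC3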
rRNA inh HTS: inhibitors of bacterial rRNA selective over humanized ribosomes | E. coli WT GFP vs humanized-ribosome RFP mutants, fluorescence, 24 h; stronger effect = lower value; DMSO median 0, no signal -100 | GFP signal change (wild-type ribosome), % (no concentration beside the values) | hit rate 1.6% among 350,000;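 active means significant combined selectivity score with lowered wild-type GFP, culture density cut under 30%, mutant RFP and density less affected; inactive means any of these conditions unmet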
S100A4 MyoIIA: S100A4-myosin IIA interaction inhibition | P26447 | S100A4/TAMRA-MyoIIA peptide fluorescence polarization | inhibition, % at 10.7 µM | hit rate 0.14% among 360,000 | AID 652163;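 active means mean inhibition of at least 70% across replicates, with every replicate also reaching that level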
Target sequence (P26447 whole entry, looked up): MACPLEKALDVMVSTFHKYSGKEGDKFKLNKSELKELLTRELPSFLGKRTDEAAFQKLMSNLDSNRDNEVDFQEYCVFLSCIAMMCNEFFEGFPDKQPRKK
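Test system: S100A4 monomer protein. Medium: HEPES buffer with Ca2+, pH 7.2. Reagent: fluorescent myosin IIA peptide, 5 nM. Compound dosing: single-point compound testing. Timing: 5 min between mix addition and reading. Benchmarks: DMSO neutral and TFP positive wells.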
ERAP1 inh: blocks human ERAP1 aminopeptidase activity. Q9NZ08. recombinant ERAP1, Leu-AMC fluorescence, 60 min. inhibition, % at 10.7 µM. hit rate 0.15% among 340,000;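 active means mean replicate inhibition of at least 30%, or all replicates individually reaching that 30% level; inactive means mean below 30% and not every replicate reaching it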;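 further: 0% = neutral control wells and 100% = L-leucinethiol positive control wells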
Casp6 inh: caspase-6 (human) enzyme inhibition; P55212; inhibition, % at 12.5 µM; purified caspase-6, Z-VEID-R110 cleavage fluorescence; hit rate 0.53% among 350,000;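 active means mean inhibition across replicates at least about 35%, with every replicate also reaching that limit, limit read from the data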;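 further: 0% = median of neutral control wells and 100% = no fluorescence left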
Target sequence (P55212 24-179 limits assumed): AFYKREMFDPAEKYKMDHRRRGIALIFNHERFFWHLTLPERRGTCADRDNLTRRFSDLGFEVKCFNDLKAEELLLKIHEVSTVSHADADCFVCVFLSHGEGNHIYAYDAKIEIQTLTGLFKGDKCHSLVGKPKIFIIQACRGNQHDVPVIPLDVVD
Target sequence (P55212 194-293 limits assumed): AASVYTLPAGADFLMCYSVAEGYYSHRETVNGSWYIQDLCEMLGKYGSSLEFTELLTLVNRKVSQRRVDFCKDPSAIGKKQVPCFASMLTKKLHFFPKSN
* = called active by the depositor; / = no result given; + = active, no number. Only some compounds are listed: those with a hit (about 2.4% of all), similar ones and a draw of the others.

SMILES	PGC1a acetyl inh	ARNT TACC3 PPI	rRNA inh HTS	S100A4 MyoIIA	ERAP1 inh	Casp6 inh
CCC(C)NCCOc1ccc(C(C)(C)c2ccccc2)cc1 (stereo not drawn)	-31	4	-53*	-8	-2	2
C[C@H](CO)N1C[C@H](C)[C@H](CN(C)C(=O)c2ccccc2F)Oc2ncc(C#Cc3ccccc3)cc2C1=O	13	1	-3	1	-5	0
COc1cc(N(C(C)=O)c2ccc(O)cc2)c2ncccc2c1	/	/	/	-3	0	4
COc1ccc2c3c([nH]c2c1)[C@@H](CO)N(Cc1ccccc1OC)CC31CN(C)C1	-2	/	-1	11	51*	/
Cc1cccc(C(=O)Nc2cccc(C(=O)N/N=C/c3ccccn3)c2)c1	-10	71*	-19	2	-3	-1
CC(C)NC(=O)Nc1ccc2c(c1)C(=O)N([C@H](C)CO)C[C@H](C)[C@H](CN(C)C(=O)Nc1cccc3ccccc13)OCCCC[C@H](C)O2	1	9	5	0	3	-3
O=C(N/N=C/c1ccc[nH]1)c1cc(-c2ccc(Cl)cc2)nc2ccccc12	9	12	-38*	-6	0	-1
CCC(=O)N[C@@H]1CC[C@H](CCNC(=O)Nc2ccc(C(F)(F)F)cc2)O[C@H]1CO	/	-21	-56	92*	3	1
COc1ccccc1NC(=O)c1ccccc1S(=O)(=O)c1ccccc1[N+](=O)[O-]	/	/	5	-4	6	0
Cc1noc(C)c1NC(=O)N(C)C[C@H]1Oc2c(NC(=O)c3ccc(-c4nccs4)cc3)cccc2C(=O)N([C@@H](C)CO)C[C@@H]1C	-8	2	1	10	0	0
Cc1nc(-c2ccccc2)[nH]c(=O)c1Oc1ccc(Cl)cc1Cl	-3	2	/	-2	2	3
C[C@@H]1CN([C@@H](C)CO)C(=O)Cc2cc(NC(=O)c3ccncc3)ccc2O[C@H]1CN(C)Cc1ccc(Cl)c(Cl)c1	2	48*	-7	-1	-1	-2
Fc1ccc(-n2cc(CNCCc3cccnc3)c(-c3ccccc3Cl)n2)cc1	/	3	-40*	-18	-6	-2
N#Cc1c(-c2ccccc2)nc(SCC(=O)Nc2ccccc2)[nH]c1=O	/	8	/	/	/	/
COc1ccc(Cl)cc1NC(=O)CN(C)C(=O)Cn1[nH]c(=O)c2ccccc2c1=O	0	-4	-20*	6	4	-5
COc1cccc(S(=O)(=O)Nc2ccc3c(c2)[C@@H]2C[C@H](CC(=O)NCc4ccccc4F)O[C@H](CO)[C@@H]2O3)c1	-5	0	-8	-1	2	1
CCOc1ccccc1NC(=S)Nc1ccc2cn[nH]c2c1	18	+	-7	-1	1	4
COc1ccc(CC(=O)NCc2ccccc2)cc1OC	-13	1	13	-1	-2	2
COc1ccc2c3c(n(C)c2c1)[C@@H](CO)N(C(=O)c1ccccc1)CC31CN(CC2CC2)C1	3	/	0	/	/	/
Cc1nn(C)c(C(=O)Nc2ccn(C34CC5CC(CC(C5)C3)C4)n2)c1[N+](=O)[O-]	/	4	-32*	3	-1	-3
C[C@H](CO)N1C[C@H](C)[C@H](CN(C)S(C)(=O)=O)Oc2c(NC(=O)c3ccncc3)cccc2C1=O	11	-5	5	10	1	1
CCc1nc2c(OCc3ccc(C(=O)OC)cc3)cccn2c1N(C)C(=O)c1ccc(C)cc1	/	/	-8	-3	-1	39*
CCOc1ccc2[nH]c3c(NCCC(C)C)ncnc3c2c1	/	-7	-59	-2	7	1
Cc1oc2c(c(=O)c1C)C(=O)CC(c1ccccc1)C2 (stereo not drawn)	4	-32	/	/	/	/
COc1ccccc1Nc1nc(N)nc(CN2CCOCC2)n1	-4	36	7	13	3	-3
SMILES	PGC1a acetyl inh	ARNT TACC3 PPI	rRNA inh HTS	S100A4 MyoIIA	ERAP1 inh	Casp6 inh
CCCNc1nc2nc3ccccn3c(=O)c2cc1C(=O)NCCN1CCOCC1	-24	2	1	-3	58*	1
C[C@H](CO)N1C[C@H](C)[C@H](CN(C)C(=O)C2CCCCC2)Oc2ncc(-c3cccnc3)cc2C1=O	1	/	-2	/	/	/
c1nc(SSc2ncnc3nc[nH]c23)c2[nH]cnc2n1	16	22	-4	0	33*	-1
CC(=O)c1sc(N/N=C/c2cccc([N+](=O)[O-])c2)nc1C	/	/	8	-2	0	-4
O=C(Cc1ccncc1)NCC[C@H]1CC[C@@H](NC(=O)C2CC2)[C@H](CO)O1	62*	5	-1	1	0	6
CN(C)c1ccc(-c2c(-c3ccc4c(c3)OCO4)noc2-c2ccsc2)cn1	6	1	/	/	/	/
O=C(O)[C@@H]1[C@@H](CO)[C@@H]2Cn3c(ccc(/C=C/c4ccccc4)c3=O)[C@@H]2N1Cc1ccc2c(c1)OCO2	/	9	0	0	-19	50*
